Assay results taken from ChEMBL document CHEMBL1146219, “Synthesis and evaluation of novel radioiodinated benzamides for malignant melanoma” (J Med Chem, 2007).
Each block holds one compound with its values, some of them ahead of it.

Tests used:
[1] = Lipophilicity, log P at pH 7.5; assay type: physicochemical; details: buffer
[2] = molecular target: Sigma non-opioid intracellular receptor 1 (Cavia porcellus, UniProt Q60492); assay: Displacement of [3H](+)-pentazocine from sigma 1 receptor in guinea pig brain membrane; assay type: cell membranes
Chain of Sigma non-opioid intracellular receptor 1 (Q60492 whole entry): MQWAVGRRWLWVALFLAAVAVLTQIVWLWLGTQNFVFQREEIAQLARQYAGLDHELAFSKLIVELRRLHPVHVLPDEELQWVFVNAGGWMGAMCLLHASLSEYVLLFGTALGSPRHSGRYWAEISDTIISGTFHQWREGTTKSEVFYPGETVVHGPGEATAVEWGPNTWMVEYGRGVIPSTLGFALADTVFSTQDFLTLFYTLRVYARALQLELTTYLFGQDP
In short: (§1)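 Guinea pig brain membranes, incubated in duplicate for 2 h at 25 °C in Tris-HCl pH 8.0. Benzamide 10⁻¹⁰ to […] against 2 nM [³H]-(+)-pentazocine (σ₁) or 2 nM [³H]DTG plus 100 nM (+)-pentazocine (σ₂). Nonspecific binding defined with 1 µM haloperidol. GF/B filtration, bound activity by β-scintillation counting, giving IC50 then Ki. Full curves run only where 10⁻⁵ M inhibited >90%.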

[3] = Displacement of [3H]DTG from sigma 2 receptor in guinea pig brain membrane; assay type: cell membranes, Cavia porcellus; in short: as §1
Brain [4] = assay: Biodistribution in brain of B16F0 tumor bearing C57BL/6J mouse at 0.37-0.74 MBq, iv after 6 hrs; assay type: ADME, organism-based; details: in vivo
In short: (§2)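 Female C57BL/6J mice (15-18 g) were given B16F0 cells subcutaneously in the left flank (0.1 mL of 3 × 10⁶ viable cells/mL in Ca²⁺/Mg²⁺-free PBS) at 6-7 weeks and used after ten days. [¹²³I]benzamide (0.37-0.74 MBq, 100 µL, saline) was injected via the tail vein. Groups of n = 5 were killed by CO₂ and cervical dislocation. Organs were weighed and γ-counted, and the carcass was counted too.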

Lung [5] = assay: Biodistribution in lung of B16F0 tumor bearing C57BL/6J mouse at 0.37-0.74 MBq, iv after 6 hrs; assay type: ADME, organism-based; details: in vivo; in short: as §2
Heart [6] = assay: Biodistribution in heart of B16F0 tumor bearing C57BL/6J mouse at 0.37-0.74 MBq, iv after 24 hrs; assay type: ADME, organism-based; details: in vivo; in short: as §2
Blood [7] = assay: Biodistribution in blood of B16F0 tumor bearing C57BL/6J mouse at 0.37-0.74 MBq, iv after 24 hrs; assay type: ADME, organism-based; details: in vivo; in short: as §2
Brain [8] = assay: Biodistribution in brain of B16F0 tumor bearing C57BL/6J mouse at 0.37-0.74 MBq, iv after 1 hr; assay type: ADME, organism-based; details: in vivo; in short: as §2
Liver [9] = assay: Biodistribution in liver of B16F0 tumor bearing C57BL/6J mouse at 0.37-0.74 MBq, iv after 6 hrs; assay type: ADME, organism-based; details: in vivo; in short: as §2
Liver [10] = assay: Biodistribution in liver of B16F0 tumor bearing C57BL/6J mouse at 0.37-0.74 MBq, iv after 24 hrs; assay type: ADME, organism-based; details: in vivo; in short: as §2
Liver [11] = assay: Biodistribution in liver of B16F0 tumor bearing C57BL/6J mouse at 0.37-0.74 MBq, iv after 1 hr; assay type: ADME, organism-based; details: in vivo; in short: as §2
Heart [12] = assay: Biodistribution in heart of B16F0 tumor bearing C57BL/6J mouse at 0.37-0.74 MBq, iv after 1 hr; assay type: ADME, organism-based; details: in vivo; in short: as §2
Kidney [13] = assay: Biodistribution in kidney of B16F0 tumor bearing C57BL/6J mouse at 0.37-0.74 MBq, iv after 24 hrs; assay type: ADME, organism-based; details: in vivo; in short: as §2
[14] = Biodistribution in melanoma of B16F0 tumor bearing C57BL/6J mouse at 0.37-0.74 MBq, iv after 6 hrs; assay type: ADME, organism-based, B16-F0; details: in vivo
In short: (§3)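 Female C57BL/6J mice (15-18 g) carrying s.c. B16F0 flank tumors (0.1 mL of 3 × 10⁶ viable cells per mL in Ca²⁺/Mg²⁺-free PBS, inoculated at 6-7 weeks, used 10 days later). [¹²³I]tracer 0.37-0.74 MBq in saline, 100 µL, tail-vein i.v. Groups of n = 5 killed at 1-72 h. Organs weighed and γ-counted, carcass activity also counted, values as %ID/g.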

Blood [15] = assay: Biodistribution in blood of B16F0 tumor bearing C57BL/6J mouse at 0.37-0.74 MBq, iv after 6 hrs; assay type: ADME, organism-based; details: in vivo; in short: as §2
Lung [16] = assay: Biodistribution in lung of B16F0 tumor bearing C57BL/6J mouse at 0.37-0.74 MBq, iv after 24 hrs; assay type: ADME, organism-based; details: in vivo; in short: as §2
Heart [17] = assay: Biodistribution in heart of B16F0 tumor bearing C57BL/6J mouse at 0.37-0.74 MBq, iv after 6 hrs; assay type: ADME, organism-based; details: in vivo; in short: as §2
Lung [18] = assay: Biodistribution in lung of B16F0 tumor bearing C57BL/6J mouse at 0.37-0.74 MBq, iv after 1 hr; assay type: ADME, organism-based; details: in vivo; in short: as §2
[19] = Biodistribution in melanoma of B16F0 tumor bearing C57BL/6J mouse at 0.37-0.74 MBq, iv after 24 hrs; assay type: ADME, organism-based, B16-F0; details: in vivo; in short: as §2
Brain [20] = assay: Biodistribution in brain of B16F0 tumor bearing C57BL/6J mouse at 0.37-0.74 MBq, iv after 24 hrs; assay type: ADME, organism-based; details: in vivo; in short: as §2
Kidney [21] = assay: Biodistribution in kidney of B16F0 tumor bearing C57BL/6J mouse at 0.37-0.74 MBq, iv after 6 hrs; assay type: ADME, organism-based; details: in vivo; in short: as §2
Blood [22] = assay: Biodistribution in blood of B16F0 tumor bearing C57BL/6J mouse at 0.37-0.74 MBq, iv after 1 hr; assay type: ADME, organism-based; details: in vivo; in short: as §2
[23] = Biodistribution in melanoma of B16F0 tumor bearing C57BL/6J mouse at 0.37-0.74 MBq, iv after 1 hr; assay type: ADME, organism-based, B16-F0; details: in vivo; in short: as §2
Kidney [24] = assay: Biodistribution in kidney of B16F0 tumor bearing C57BL/6J mouse at 0.37-0.74 MBq, iv after 1 hr; assay type: ADME, organism-based; details: in vivo; in short: as §2
Lung [25] = assay: Biodistribution in lung of B16F0 tumor bearing C57BL/6J mouse at 0.37-0.74 MBq, iv after 48 hrs; assay type: ADME, organism-based; details: in vivo; in short: as §2
Liver [26] = assay: Biodistribution in liver of B16F0 tumor bearing C57BL/6J mouse at 0.37-0.74 MBq, iv after 48 hrs; assay type: ADME, organism-based; details: in vivo; in short: as §2
Brain [27] = assay: Biodistribution in brain of B16F0 tumor bearing C57BL/6J mouse at 0.37-0.74 MBq, iv after 48 hrs; assay type: ADME, organism-based; details: in vivo; in short: as §2
Kidney [28] = assay: Biodistribution in kidney of B16F0 tumor bearing C57BL/6J mouse at 0.37-0.74 MBq, iv after 72 hrs; assay type: ADME, organism-based; details: in vivo; in short: as §2
Kidney [29] = assay: Biodistribution in kidney of B16F0 tumor bearing C57BL/6J mouse at 0.37-0.74 MBq, iv after 48 hrs; assay type: ADME, organism-based; details: in vivo; in short: as §2
Liver [30] = assay: Biodistribution in liver of B16F0 tumor bearing C57BL/6J mouse at 0.37-0.74 MBq, iv after 72 hrs; assay type: ADME, organism-based; details: in vivo; in short: as §2
Heart [31] = assay: Biodistribution in heart of B16F0 tumor bearing C57BL/6J mouse at 0.37-0.74 MBq, iv after 72 hrs; assay type: ADME, organism-based; details: in vivo; in short: as §2
Blood [32] = assay: Biodistribution in blood of B16F0 tumor bearing C57BL/6J mouse at 0.37-0.74 MBq, iv after 48 hrs; assay type: ADME, organism-based; details: in vivo; in short: as §2
Heart [33] = assay: Biodistribution in heart of B16F0 tumor bearing C57BL/6J mouse at 0.37-0.74 MBq, iv after 48 hrs; assay type: ADME, organism-based; details: in vivo; in short: as §2
[34] = Biodistribution in melanoma of B16F0 tumor bearing C57BL/6J mouse at 0.37-0.74 MBq, iv after 72 hrs; assay type: ADME, organism-based, B16-F0; details: in vivo; in short: as §3
[35] = Biodistribution in melanoma of B16F0 tumor bearing C57BL/6J mouse at 0.37-0.74 MBq, iv after 48 hrs; assay type: ADME, organism-based, B16-F0; details: in vivo; in short: as §2
Blood [36] = assay: Biodistribution in blood of B16F0 tumor bearing C57BL/6J mouse at 0.37-0.74 MBq, iv after 72 hrs; assay type: ADME, organism-based; details: in vivo; in short: as §2

Structure (SMILES): O=C(NC1CCN(CCO)CC1)c1ccc([123I])cc1
- Drug uptake (Brain [4]): 0.46 % ID/g
- Drug uptake (Lung [5]): 4.7 % ID/g
- Drug uptake (Heart [6]): 0.49 % ID/g
- Drug uptake (Blood [7]): 0.04 % ID/g
- Drug uptake (Brain [8]): 1 % ID/g
- Drug uptake (Liver [9]): 9.2 % ID/g
- Drug uptake (Liver [10]): 5.4 % ID/g
- Drug uptake (Liver [11]): 17.1 % ID/g
- Drug uptake (Heart [12]): 3.1 % ID/g
- Drug uptake (Kidney [13]): 1.2 % ID/g
- Drug uptake [14]: 11.7 % ID/g
- Drug uptake (Blood [15]): 0.21 % ID/g
- Drug uptake (Lung [16]): 1.44 % ID/g
- Drug uptake (Heart [17]): 0.93 % ID/g
- Drug uptake (Lung [18]): 17.8 % ID/g
- Drug uptake [19]: 9.2 % ID/g
- Drug uptake (Brain [20]): 0.15 % ID/g
- Drug uptake (Kidney [21]): 3.2 % ID/g
- Drug uptake (Blood [22]): 1 % ID/g
- Drug uptake [23]: 5.9 % ID/g
- Drug uptake (Kidney [24]): 10.6 % ID/g

Structure (SMILES): CCN(CC)CCNC(=O)c1cc(I)c(NS(=O)(=O)c2ccc(C)cc2)cc1OC
- logD [1]: 1.95
- Ki [2]: 650 nM
- Ki [3]: > 100000 nM

Structure (SMILES): COc1cc(NC(C)=O)c(I)cc1C(=O)NCCCCN(C)C(C)C
- logD [1]: 0.75
- Ki [2]: 5200 nM
- Ki [3]: 5400 nM

Structure (SMILES): CCCN(CCC)CCCCNC(=O)c1ccc(I)cc1
- logD [1]: 2.46
- Ki [2]: 1300 nM
- Ki [3]: 1000 nM

Now from value to compound:

- logD [1]: 1.54
- Ki [2]: 1650 nM
- Ki [3]: > 100000 nM
Structure (SMILES): CCN(CC)CCNC(=O)c1cc(I)c(NC(C)=O)cc1OC

- Drug uptake (Lung [25]): 0.07 % ID/g
- Drug uptake (Brain [4]): 0.02 % ID/g
- Drug uptake (Lung [5]): 0.4 % ID/g
- Drug uptake (Heart [6]): 0.12 % ID/g
- Drug uptake (Liver [26]): 0.51 % ID/g
- Drug uptake (Blood [7]): 0.08 % ID/g
- Drug uptake (Brain [8]): 0.13 % ID/g
- Drug uptake (Liver [9]): 2.3 % ID/g
- Drug uptake (Liver [10]): 1.1 % ID/g
- Drug uptake (Brain [27]): 0.01 % ID/g
- Drug uptake (Kidney [28]): 0.06 % ID/g
- Drug uptake (Kidney [29]): 0.04 % ID/g
- Drug uptake (Liver [11]): 9 % ID/g
- Drug uptake (Heart [12]): 0.79 % ID/g
- Drug uptake (Kidney [13]): 0.08 % ID/g
- Drug uptake (Liver [30]): 0.28 % ID/g
- Drug uptake (Heart [31]): 0.18 % ID/g
- Drug uptake (Blood [32]): 0.03 % ID/g
- Drug uptake (Heart [33]): 0.07 % ID/g
- Drug uptake [34]: 2.2 % ID/g
- Drug uptake [14]: 8.5 % ID/g
- Drug uptake (Blood [15]): 0.35 % ID/g
- Drug uptake (Lung [16]): 0.09 % ID/g
- Drug uptake (Heart [17]): 0.31 % ID/g
- Drug uptake (Lung [18]): 1.3 % ID/g
- Drug uptake [35]: 3.4 % ID/g
- Drug uptake [19]: 5.2 % ID/g
- Drug uptake (Blood [36]): 0.06 % ID/g
- Drug uptake (Brain [20]): 0.01 % ID/g
- Drug uptake (Kidney [21]): 0.44 % ID/g
- Drug uptake (Blood [22]): 0.98 % ID/g
- Drug uptake [23]: 9.6 % ID/g
- Drug uptake (Kidney [24]): 2.3 % ID/g
Structure (SMILES): CCN(CC)CCNC(=O)c1cc([123I])c(NC(C)=O)cc1OC

- logD [1]: 0.82
- Ki [2]: 800 nM
- Ki [3]: 45000 nM
Structure (SMILES): CCN(CC)CCNC(=O)c1cc(I)c(NS(C)(=O)=O)cc1OC
